pEC50, pIC50: −log10 of the molar value. Converted amounts (≈) assume the structure as drawn.
Columns and labels:
[1] = Retention time of the compound by LC-MS analysis; assay type: physicochemical
In short: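 Eluents were water and acetonitrile, each with TFA, run as a 5 to 95% acetonitrile gradient over 1.5 min at 1.5 mL/min. Capillary voltage was 3.5 kV and fragmentor voltage 50 V.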

[2] = biological target: GABA-A receptor; agonist GABA site; assay: Positive allosteric modulation of recombinant alpha4beta3delta GABAA receptor (unknown origin) expressed in CHO cells assessed as potentiation of GABA-induced channel current treated for 30 s prior to GABA stimulation for 2s by manual patch assay; assay type: cell-based, Homo sapiens
[3] = biological target: GABA-A receptor; anion channel; assay: Displacement of [3H]TBPS from GABAA receptor in Sprague-Dawley rat brain cortical membrane after 90 mins by liquid scintillation spectrometry
[4] = biological target: GABA-A receptor; agonist GABA site; assay: Positive allosteric modulation of recombinant alpha1beta2gamma2 GABAA receptor (unknown origin) expressed in LTK cells assessed as potentiation of GABA-induced channel current treated for 30 s prior to GABA stimulation for 2s by Q-patch assay; assay type: cell-based, Homo sapiens
[5] = Clearance in human liver microsomes at 10 uM after 60 mins by HPLC-MS/MS analysis; assay type: ADME
[6] = Clearance in rat liver microsomes at 10 uM after 60 mins by HPLC-MS/MS analysis; assay type: ADME
[7] = Clearance in mouse liver microsomes at 10 uM after 60 mins by HPLC-MS/MS analysis; assay type: ADME
[8] = Lipophilicity, log D of the compound at 20 uM at pH 7.4 by HPLC-MS/MS analysis; assay type: physicochemical; settings: buffer
[9] = Aqueous solubility of the compound at pH 7.4 by HPLC-MS/MS analysis; assay type: physicochemical; settings: buffer
[10] = Clearance in Sprague-Dawley rat at 5 mg/kg, iv and 20 mg/kg, po by LC-MS/MS analysis; assay type: ADME, organism-based; settings: in vivo
In short: (§1)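 Rats were dosed i.v. at 5 mpk and orally at 20 mpk. Clearance and oral bioavailability were calculated from mean plasma concentrations of 2 rats.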

[11] = Oral bioavailability in Sprague-Dawley rat at 20 mg/kg by LC-MS/MS analysis; assay type: ADME, organism-based; settings: in vivo; in short: as §1
[12] = Ratio of drug level in brain to plasma in Sprague-Dawley rat at 5 mg/kg, iv after 30 mins by LC-MS/MS analysis; assay type: ADME, organism-based; design: dose 5 mg/kg, route intravenous; settings: read-out: BPR
In short: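 Brain and plasma were sampled at a single point 30 min after the i.v. 5 mpk dose. The ratio was calculated from mean concentrations of 2 rats.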

Row | Structure (SMILES) | Retention_time [1] | pEC50 [2] | pIC50 [3] | pEC50 [4] | CLhep predicted at 10 µM [5] | CLhep predicted at 10 µM [6] | CLhep predicted at 10 µM [7] | logD at 20 µM [8] | solubility [9] | clearance [10] | bioavailability [11] | Kp at 0.5 h [12]
1 | C[C@@]1(O)CC[C@H]2[C@H](CC[C@@H]3[C@@H]2CC[C@]2(C)[C@@H](C(=O)Cn4ncc5cccnc54)CC[C@@H]32)C1 | 0.9 min | 5.73 | 7.80 | 5.76 |  |  |  |  |  |  |  | 
2 | C[C@@]1(O)CC[C@H]2[C@@H](CC[C@@H]3[C@@H]2CC[C@]2(C)[C@@H](C(=O)Cn4cncn4)CC[C@@H]32)C1 | 0.84 min | 6.11 | 6.76 | < 5.52 |  |  |  |  |  |  |  | 
3 | CC(=O)[C@H]1CC[C@H]2[C@@H]3CC[C@H]4C[C@](C)(O)CC[C@@H]4[C@H]3CC[C@]12C |  | 6.26 | 7.13 | 6.45 | 8.33 mL/min/kg | 52.8 mL/min/kg | 67.5 mL/min/kg | 5.1 | 1 µM (≈ 0.319 µg/mL) |  |  | 
4 | C[C@@]1(O)CC[C@H]2[C@H](CC[C@@H]3[C@@H]2CC[C@]2(C)[C@@H](C(=O)Cn4ccnn4)CC[C@@H]32)C1 | 0.84 min | 5.74 | 7.57 | 5.74 |  |  |  |  |  |  |  | 
5 | C[C@@]1(O)CC[C@H]2[C@H](CC[C@@H]3[C@@H]2CC[C@]2(C)[C@@H](C(=O)Cn4ccnc4)CC[C@@H]32)C1 | 0.76 min | 5.50 | 7.68 | < 5.52 |  |  |  |  |  |  |  | 
6 | C[C@@]1(O)CC[C@H]2[C@H](CC[C@@H]3[C@@H]2CC[C@]2(C)[C@@H](C(=O)Cn4cccn4)CC[C@@H]32)C1 | 0.88 min | 5.84 | 7.49 | 6.02 |  |  |  |  |  |  |  | 
7 | C[C@@]1(O)CC[C@H]2[C@H](CC[C@@H]3[C@@H]2CC[C@]2(C)[C@@H](C(=O)CN4CCCC4)CC[C@@H]32)C1 | 0.745 min |  | 5.89 |  |  |  |  |  |  |  |  | 
8 | C[C@@]1(O)CC[C@H]2[C@H](CC[C@@H]3[C@@H]2CC[C@]2(C)[C@@H](C(=O)Cn4ncc5ccccc54)CC[C@@H]32)C1 | 0.95 min | 6.29 | 7.82 | 5.81 |  |  |  |  |  |  |  | 
9 | C[C@@]1(O)CC[C@H]2[C@H](CC[C@@H]3[C@@H]2CC[C@]2(C)[C@@H](C(=O)Cn4cc5ccccc5n4)CC[C@@H]32)C1 | 0.92 min | 5.60 | 7.96 | 5.72 |  |  |  |  |  |  |  | 
10 | C[C@@]1(O)CC[C@H]2[C@@H](CC[C@@H]3[C@@H]2CC[C@]2(C)[C@@H](C(=O)Cn4nccn4)CC[C@@H]32)C1 | 0.889 min | 5.85 | 7.27 | 6.23 |  |  |  |  |  |  |  | 
11 | C[C@@]1(O)CC[C@H]2[C@@H](CC[C@@H]3[C@@H]2CC[C@]2(C)[C@@H](C(=O)CN4CCCC4)CC[C@@H]32)C1 | 0.77 min |  | 5.54 |  |  |  |  |  |  |  |  | 
12 | C[C@@]1(O)CC[C@H]2[C@H](CC[C@@H]3[C@@H]2CC[C@]2(C)[C@@H](C(=O)Cn4ncc5c4CCCC5)CC[C@@H]32)C1 | 0.94 min | < 5.52 | 7.30 | 5.83 |  |  |  |  |  |  |  | 
13 | C[C@@]1(O)CC[C@H]2[C@H](CC[C@@H]3[C@@H]2CC[C@]2(C)[C@@H](C(=O)Cn4cnnn4)CC[C@@H]32)C1 | 0.84 min | 6.40 | 7.16 | 5.66 |  |  |  |  |  |  |  | 
14 | C[C@@]1(O)CC[C@H]2[C@H](CC[C@@H]3[C@@H]2CC[C@]2(C)[C@@H](C(=O)Cn4cc5cccnc5n4)CC[C@@H]32)C1 | 0.8 min | 5.99 | 7.38 | < 5.52 |  |  |  |  |  |  |  | 
15 | C[C@@]1(O)CC[C@H]2[C@@H](CC[C@@H]3[C@@H]2CC[C@]2(C)[C@@H](C(=O)Cn4cnnn4)CC[C@@H]32)C1 | 0.86 min | 5.67 | 6.67 | < 5.52 |  |  |  |  |  |  |  | 
16 | CC(=O)[C@H]1CC[C@H]2[C@@H]3CC[C@H]4C[C@](C)(O)CC[C@]4(C)[C@H]3CC[C@]12C [GANAXOLONE] |  | 6.99 | 7.38 | 6.58 | 6.5 mL/min/kg | 55.7 mL/min/kg | 67.5 mL/min/kg | 5.3 | 0.7 µM (≈ 0.233 µg/mL) | 51.7 mL/min/kg | 10% | 4
17 | C[C@@]1(O)CC[C@H]2[C@H](CC[C@@H]3[C@@H]2CC[C@]2(C)[C@@H](C(=O)Cn4cc5c(n4)CCCC5)CC[C@@H]32)C1 | 0.93 min | 6.75 | 7.62 | 6.14 | 10.8 mL/min/kg | 55.7 mL/min/kg | 67.5 mL/min/kg | 5.7 | 0.3 µM (≈ 0.132 µg/mL) |  |  | 
18 | CC(=O)[C@H]1CC[C@H]2[C@@H]3CC[C@@H]4C[C@](C)(O)CC[C@@H]4[C@H]3CC[C@]12C |  | 6.92 | 7.26 | 6.43 |  |  |  |  |  |  |  | 
19 | C[C@@]1(O)CC[C@H]2[C@H](CC[C@@H]3[C@@H]2CC[C@]2(C)[C@@H](C(=O)Cn4cc5cnccc5n4)CC[C@@H]32)C1 | 1.06 min | 5.87 | 7.62 | < 5.52 |  |  |  |  |  |  |  | 
20 | C[C@@]1(O)CC[C@H]2[C@H](CC[C@@H]3[C@@H]2CC[C@]2(C)[C@@H](C(=O)Cn4ncc5ccncc54)CC[C@@H]32)C1 | 0.8 min | < 5.52 | 7.77 | < 5.52 |  |  |  |  |  |  |  | 
21 | C[C@@]1(O)CC[C@H]2[C@@H](CC[C@@H]3[C@@H]2CC[C@]2(C)[C@@H](C(=O)Cn4ccnc4)CC[C@@H]32)C1 | 0.76 min | < 5.52 | 6.97 | < 5.52 |  |  |  |  |  |  |  | 
22 | C[C@@]1(O)CC[C@H]2[C@H](CC[C@@H]3[C@@H]2CC[C@]2(C)[C@@H](C(=O)Cn4cncn4)CC[C@@H]32)C1 | 0.829 min | < 5.52 | 6.85 | < 5.52 |  |  |  |  |  |  |  | 
23 | C[C@@]1(O)CC[C@H]2[C@H](CC[C@@H]3[C@@H]2CC[C@]2(C)[C@@H](C(=O)Cn4ncc5cnccc54)CC[C@@H]32)C1 | 0.75 min | 5.85 | 7.48 | < 5.52 |  |  |  |  |  |  |  | 
24 | C[C@@]1(O)CC[C@H]2[C@@H](CC[C@@H]3[C@@H]2CC[C@]2(C)[C@@H](C(=O)Cn4ccnn4)CC[C@@H]32)C1 | 0.85 min | 5.88 | 6.99 | 5.56 |  |  |  |  |  |  |  | 
25 | C[C@@]1(O)CC[C@H]2[C@@H](CC[C@@H]3[C@@H]2CC[C@]2(C)[C@@H](C(=O)Cn4cccn4)CC[C@@H]32)C1 | 0.89 min | 5.94 | 6.83 | < 5.52 |  |  |  |  |  |  |  | 
26 | C[C@@]1(O)CC[C@H]2[C@H](CC[C@@H]3[C@@H]2CC[C@]2(C)[C@@H](C(=O)Cn4ncc5ncccc54)CC[C@@H]32)C1 | 0.85 min | < 5.52 | 7.60 | 5.60 |  |  |  |  |  |  |  | 
27 | CC(=O)[C@H]1CC[C@H]2[C@@H]3CC[C@H]4C[C@H](O)CC[C@]4(C)[C@H]3CC[C@]12C [BREXANOLONE] |  | 7.12 | 7.66 | 6.63 | 8.33 mL/min/kg | 55.7 mL/min/kg | 67.5 mL/min/kg | 4.9 | 3.3 µM (≈ 1.05 µg/mL) | 80 mL/min/kg | 2.3% | 1.8

— ChEMBL document CHEMBL3425450, “Neuroactive Steroids. 1. Positive Allosteric Modulators of the (γ-Aminobutyric Acid)A Receptor: Structure-Activity Relationships of Heterocyclic Substitution at C-21” (J Med Chem, 2015)
